This passage reports EC50, Ki and pKa results from ChEMBL document CHEMBL1134626, “Synthesis of potent C(2)-symmetric, diol-based hiv-1 protease inhibitors. Investigation of thioalkyl and thioaryl P1/P1' substituents” (J Med Chem, 2001).

For series [1], the system named is Human immunodeficiency virus 1. The series is described as follows: In Vitro anti HIV activity was evaluated in HIV cytopathic assay in MT-4 cells. The class given is functional. The following applies: Human immunodeficiency virus 1, MT4; read-out: ED50 (the source's name). The method in brief: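 HIV cytopathic assay in MT-4 cells; protection quantified with vital dye XTT; ED50 calculated from percent cytoprotection per compound.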
(Protection from cytopathic effect is a common read-out in antiviral testing.)

In series [2] the target is Human immunodeficiency virus type 1 protease (Human immunodeficiency virus 1, UniProt Q72874). The series is described as follows: Inhibitory activity against HIV protease expressed in Escherichia coli. The method in brief: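 HIV-1 protease cloned and heterologously expressed in E. coli; Ki determined by fluorometric enzyme assay.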
The nature of series [3]: Dissociation constant was measured. The class given is physicochemical.
In series [4] the test system is Human immunodeficiency virus 1. The series is described as follows: Compound was evaluated for Antiviral activity against HIV-1. Type of series: functional. Conditions: read-out: ED50 (the source's name). The method in brief:
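HIV cytopathic assay in MT-4 cells; cell protection read out with the vital dye XTT. ED50 taken as the 50% inhibitory concentration, calculated from percent cytoprotection for each compound.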

Consider `CNC(=O)[C@@H](NC(=O)[C@H](OCc1ccccc1)[C@H](O)[C@@H](O)[C@@H](OCc1ccccc1)C(=O)N[C@H](C(=O)NC)C(C)C)C(C)C`, for which the EC50 in series [1] is 1300 nM.
Usually Ki stands for the dissociation constant of the complex between target and ligand, obtained from inhibition or displacement. High values mean lower affinity, low ones higher affinity. Broadly, the pKa is the pH at which an ionisable group is half protonated. Read a high pKa as a group that holds its proton tightly. As for `C=CCS[C@@H](C(=O)NC1c2ccccc2C[C@H]1O)[C@H](O)[C@@H](O)[C@@H](SCC=C)C(=O)N[C@H]1c2ccccc2C[C@H]1O` (stereo not given in full), the EC50 in series [1] was greater than 10000 nM. Further, in series [2], the affinity corresponds to a Ki of 16 nM. Besides, the pKa in series [3] amounted to 9.8.
In the case of `CNC(=O)[C@@H](NC(=O)[C@H](Sc1ccccc1)[C@H](O)[C@@H](O)[C@@H](Sc1ccccc1)C(=O)N[C@H](C(=O)NC)C(C)C)C(C)C`, the EC50 in series [1] worked out at 6300 nM. In addition, the inhibition constant (Ki) in series [2] was determined as 1.8 nM. The same molecule displayed a pKa in series [3] of 6.6.
In the case of `CNC(=O)[C@@H](NC(=O)[C@H](Sc1ccccc1F)[C@H](O)[C@@H](O)[C@@H](Sc1ccccc1F)C(=O)N[C@H](C(=O)NC)C(C)C)C(C)C`, in series [1], the EC50 was found to be 3600 nM. The molecule further yielded a Ki in series [2] of 0.57 nM. The molecule also had a pKa in series [3] of 6.
In the case of `O=C(NC1c2ccccc2C[C@H]1O)[C@H](OCc1ccccc1)[C@H](O)[C@@H](O)[C@@H](OCc1ccccc1)C(=O)N[C@H]1c2ccccc2C[C@H]1O` (stereo not given in full), in series [1], the EC50 amounted to 96 nM.
Turning to `O=C(NC1c2ccccc2C[C@H]1O)[C@H](SCc1ccccc1)[C@H](O)[C@@H](O)[C@@H](SCc1ccccc1)C(=O)N[C@H]1c2ccccc2C[C@H]1O` (stereo not given in full), the EC50 in series [1] stood at 1100 nM. Besides, the affinity in series [2], expressed as Ki, was 2.8 nM. The pKa in series [3] turned out to be 9.7.
Consider `O=C(NC1c2ccccc2C[C@H]1O)[C@H](Sc1cccs1)[C@H](O)[C@@H](O)[C@@H](Sc1cccs1)C(=O)N[C@H]1c2ccccc2C[C@H]1O` (stereo not given in full), for which, in series [1], the EC50 is 27 nM. Further, the affinity in series [2] corresponds to a Ki of 0.5 nM. This molecule yielded a pKa in series [3] of 6.4.
As to `CNC(=O)[C@@H](NC(=O)[C@H](Sc1cccs1)[C@H](O)[C@@H](O)[C@@H](Sc1cccs1)C(=O)N[C@H](C(=O)NC)C(C)C)C(C)C`, in series [1], the EC50 turned out to be 4200 nM. Also, affinity in series [2] was put at a Ki of 1 nM. In addition, the pKa in series [3] was 6.4.
On to `O=C(NC1c2ccccc2C[C@H]1O)[C@H](Sc1ccccc1F)[C@H](O)[C@@H](O)[C@@H](Sc1ccccc1F)C(=O)N[C@H]1c2ccccc2C[C@H]1O` (stereo not given in full), for which, in series [1], the EC50 was determined as 110 nM. In addition, the Ki in series [2] was 2.3 nM. Also, the pKa in series [3] came out at 6.
With `O=C(NC1c2ccccc2C[C@H]1O)[C@H](Sc1ccccc1)[C@H](O)[C@@H](O)[C@@H](Sc1ccccc1)C(=O)N[C@H]1c2ccccc2C[C@H]1O` (stereo not given in full), the EC50 in series [1] worked out at 260 nM. The same molecule yielded a Ki in series [2] of 1.8 nM. The molecule further had a pKa in series [3] of 6.6.
In the case of `O=C(NC1c2ccccc2C[C@H]1O)[C@H](SCc1ccccc1F)[C@H](O)[C@@H](O)[C@@H](SCc1ccccc1F)C(=O)N[C@H]1c2ccccc2C[C@H]1O` (stereo not given in full), in series [1], the EC50 worked out at 210 nM. The molecule further returned a Ki in series [2] of 4.3 nM. The molecule also came in with a pKa in series [3] of 9.2.
On to `O=C(NC1c2ccccc2C[C@H]1O)[C@H](Sc1ccccn1)[C@H](O)[C@@H](O)[C@@H](Sc1ccccn1)C(=O)N[C@H]1c2ccccc2C[C@H]1O` (stereo not given in full), for which the EC50 in series [1] was greater than 10000 nM. Also, in series [2], the Ki worked out at 285 nM. The pKa in series [3] is 9.6.
On to `CC(C)(C)NC(=O)[C@@H]1CN(Cc2cccnc2)CCN1C[C@@H](O)C[C@@H](Cc1ccccc1)C(=O)N[C@H]1c2ccccc2C[C@H]1O` [INDINAVIR], for which, in series [4], the EC50 worked out at 73 nM.
In the case of `Cc1c(O)cccc1C(=O)N[C@@H](CSc1ccccc1)[C@H](O)CN1C[C@H]2CCCC[C@H]2C[C@H]1C(=O)NC(C)(C)C` [NELFINAVIR], the EC50 in series [4] was 56 nM.
With `CC(C)c1nc(CN(C)C(=O)N[C@H](C(=O)N[C@@H](Cc2ccccc2)C[C@H](O)[C@H](Cc2ccccc2)NC(=O)OCc2cncs2)C(C)C)cs1` [RITONAVIR], the EC50 in series [4] came out at 55 nM.
